Values after ≈ are worked out from the molar mass of the structure shown.
How the values were obtained:
[1] = test system: Kocuria rhizophila; test: Antimicrobial activity against Kocuria rhizophila clinical isolate at 50 ug/disk incubated for 20 +/- 4 hrs by agar disk diffusion method; assay type: functional; conditions: read-out: DIZ
Method in brief: (§1)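 Agar disk diffusion on Mueller-Hinton agar swab-seeded from a 0.5 McFarland inoculum (about 10^8 CFU/ml). Cellulose discs got 50 μg compound (10 μl of 5 g/L in DMSO); a 10 μL DMSO disc was the control. Incubated aerobically at 35 ± 2 °C for 20 ± 4 h, then growth-inhibition diameters measured.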

[2] = test system: Staphylococcus aureus; test: Antimicrobial activity against Staphylococcus aureus clinical isolate at 50 ug/disk incubated for 20 +/- 4 hrs by agar disk diffusion method; assay type: functional; conditions: read-out: DIZ; method in brief: as §1
[3] = test system: Staphylococcus aureus; test: Antimicrobial activity against Staphylococcus aureus ATCC 29213 at 50 ug/disk incubated for 20 +/- 4 hrs by agar disk diffusion method; assay type: functional; conditions: read-out: DIZ; method in brief: as §1
[4] = test system: Streptococcus pyogenes; test: Antimicrobial activity against Streptococcus pyogenes clinical isolate at 50 ug/disk incubated for 20 +/- 4 hrs by agar disk diffusion method; assay type: functional; conditions: read-out: DIZ
Method in brief: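 Plates of MH + 5% horse blood were swabbed with a 0.5 McFarland inoculum and received discs with 50 μg compound (from 5 g/L in DMSO) plus a 10 μL DMSO control disc. Incubation at 35 ± 2 °C aerobically with 5% CO2 for 20 ± 4 h, then zone diameters measured.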

[5] = test system: Bacillus subtilis; test: Antimicrobial activity against Bacillus subtilis clinical isolate at 50 ug/disk incubated for 20 +/- 4 hrs by agar disk diffusion method; assay type: functional; conditions: read-out: DIZ; method in brief: as §1
[6] = test system: Enterococcus faecium; test: Antimicrobial activity against Enterococcus faecium AUS0004 at 50 ug/disk incubated for 20 +/- 4 hrs by agar disk diffusion method; assay type: functional; conditions: read-out: DIZ; method in brief: as §1
[7] = test system: Enterococcus faecium; test: Antimicrobial activity against Enterococcus faecium HM1070 at 50 ug/disk incubated for 20 +/- 4 hrs by agar disk diffusion method; assay type: functional; conditions: read-out: DIZ; method in brief: as §1
[8] = test system: Listeria monocytogenes; test: Antimicrobial activity against Listeria monocytogenes clinical isolate at 50 ug/disk incubated for 20 +/- 4 hrs by agar disk diffusion method; assay type: functional; conditions: read-out: DIZ
Method in brief: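 Disk diffusion on MH agar with 5% horse blood, seeded by swab from a 0.5 McFarland suspension. Discs held 50 μg compound from a 5 g/L DMSO solution, with a DMSO-only control disc. Aerobic incubation at 35 ± 2 °C for 20 ± 4 h; inhibition zone diameter read.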

[9] = test system: Escherichia coli; test: Antimicrobial activity against Escherichia coli clinical isolate at 50 ug/disk incubated for 20 +/- 4 hrs by agar disk diffusion method; assay type: functional; conditions: read-out: DIZ; method in brief: as §1
[10] = test system: Proteus mirabilis; test: Antimicrobial activity against Proteus mirabilis clinical isolate at 50 ug/disk incubated for 20 +/- 4 hrs by agar disk diffusion method; assay type: functional; conditions: read-out: DIZ; method in brief: as §1
[11] = test system: Pseudomonas aeruginosa; test: Antimicrobial activity against Pseudomonas aeruginosa clinical isolate at 50 ug/disk incubated for 20 +/- 4 hrs by agar disk diffusion method; assay type: functional; conditions: read-out: DIZ; method in brief: as §1
[12] = test system: Mycobacteroides abscessus; test: Antimicrobial activity against Mycobacterium abscessus clinical isolate at 50 ug/disk incubated for 4 days by agar disk diffusion method; assay type: functional; conditions: 96 h, read-out: DIZ
Method in brief: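 On MH agar with 5% horse blood, a 0.5 McFarland inoculum was swabbed and discs with 50 μg compound (from 5 g/L in DMSO) were laid down, alongside a DMSO control disc. Incubation was humid and aerobic at 35 ± 2 °C for 4 days, then growth-inhibition diameters were measured.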

[13] = test system: Streptococcus pyogenes; test: Antimicrobial activity against Streptococcus pyogenes clinical isolate by broth microdilution method; assay type: functional
Method in brief: (§2)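 MICs were set by broth microdilution following EUCAST guidelines, from three independent experiments reported as values or ranges. MICs were measured only where disk-diffusion inhibition diameters were 9 mm or more.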

[14] = test system: Enterococcus faecalis; test: Antimicrobial activity against Enterococcus faecalis ATCC 29212 by broth microdilution method; assay type: functional; method in brief: as §2
[15] = test system: Enterococcus faecium; test: Antimicrobial activity against Enterococcus faecium AUS0004 by broth microdilution method; assay type: functional; method in brief: as §2
[16] = test system: Listeria monocytogenes; test: Antimicrobial activity against Listeria monocytogenes clinical isolate by broth microdilution method; assay type: functional; method in brief: as §2
[17] = test system: Bacteroides fragilis; test: Antimicrobial activity against Bacteroides fragilis ATCC 25285 by broth microdilution method; assay type: functional; method in brief: as §2
[18] = test system: Mycobacteroides abscessus; test: Antimicrobial activity against Mycobacterium abscessus clinical isolate by broth microdilution method; assay type: functional; method in brief: as §2
[19] = test system: Mycolicibacterium fortuitum; test: Antimicrobial activity against Mycobacterium fortuitum clinical isolate by broth microdilution method; assay type: functional; method in brief: as §2
[20] = test system: Enterococcus faecalis; test: Synergistic antimicrobial activity against Enterococcus faecalis ATCC 29212 assessed as DIZ at 50 ug/disk incubated for 20 +/- 4 hrs in presence of streptomycin by agar disk diffusion method (reference value: 18 millimeter); assay type: functional; conditions: read-out: DIZ
[21] = test system: Enterococcus faecalis; test: Synergistic antimicrobial activity against Enterococcus faecalis ATCC 29212 assessed as DIZ at 50 ug/disk incubated for 20 +/- 4 hrs in presence of gentamicin by agar disk diffusion method (reference value: 13 millimeter); assay type: functional; conditions: read-out: DIZ
[22] = test system: Enterococcus faecium; test: Synergistic antimicrobial activity against Enterococcus faecium AUS0004 assessed as DIZ at 50 ug/disk incubated for 20 +/- 4 hrs in presence of imipenem by agar disk diffusion method (reference value: 6 millimeter); assay type: functional; conditions: read-out: DIZ
[23] = test system: Enterococcus faecium; test: Synergistic antimicrobial activity against Enterococcus faecium AUS0004 assessed as DIZ at 50 ug/disk incubated for 20 +/- 4 hrs in presence of erythromycin by agar disk diffusion method (reference value: 6 millimeter); assay type: functional; conditions: read-out: DIZ
[24] = test system: Listeria monocytogenes; test: Synergistic antimicrobial activity against Listeria monocytogenes clinical isolate assessed as DIZ at 50 ug/disk incubated for 20 +/- 4 hrs in presence of moxalactam by agar disk diffusion method (reference value: 13 millimeter); assay type: functional; conditions: read-out: DIZ
[25] = test system: Listeria monocytogenes; test: Synergistic antimicrobial activity against Listeria monocytogenes clinical isolate assessed as DIZ at 50 ug/disk incubated for 20 +/- 4 hrs in presence of fosfomycin by agar disk diffusion method (reference value: 6 millimeter); assay type: functional; conditions: read-out: DIZ
[26] = test system: Listeria monocytogenes; test: Synergistic antimicrobial activity against Listeria monocytogenes clinical isolate assessed as DIZ at 50 ug/disk incubated for 20 +/- 4 hrs in presence of ofloxacin by agar disk diffusion method (reference value: 19 millimeter); assay type: functional; conditions: read-out: DIZ
[27] = test system: Caco-2; test: Cytotoxicity against human Caco2 cells assessed as decrease in cell viability in MTT assay; assay type: cell-based
Method in brief: (§3)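 Cell viability was measured by MTT on a robotic screening platform. Residual viability was expressed as a percentage of the mean viable cells in DMSO-treated controls. Under 25-30% viability was considered cytotoxic, and IC50 values were derived.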

[28] = test system: MDA-MB-231; test: Cytotoxicity against human MDA-MB-231 cells assessed as decrease in cell viability in MTT assay; assay type: cell-based; method in brief: as §3
[29] = test system: Escherichia coli; test: Antimicrobial activity against Escherichia coli BW25113 at 10 mM/disk incubated for 20 +/- 4 hrs by agar disk diffusion method; assay type: functional; conditions: read-out: DIZ
[30] = test system: Escherichia coli; test: Antimicrobial activity against Escherichia coli BW25113 by broth microdilution method; assay type: functional
Method in brief: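 MIC by broth microdilution per EUCAST guidelines, in E. coli BW25113 and its previously described deletion derivative.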

[31] = test system: Escherichia coli; test: Antimicrobial activity against TolC deficient Escherichia coli BW25113 by agar disk diffusion method; assay type: functional
[32] = test system: Escherichia coli; test: Antimicrobial activity against arfA-arfB TolC deficient Escherichia coli BW25113 by agar disk diffusion method; assay type: functional
[33] = test system: Escherichia coli; test: Antimicrobial activity against clpP-TolC deficient Escherichia coli BW25113 by agar disk diffusion method; assay type: functional
[34] = test system: Escherichia coli; test: Antimicrobial activity against ssrA-TolC deficient Escherichia coli BW25113 by agar disk diffusion method; assay type: functional
[35] = test system: Escherichia coli; test: Bactericidal activity against TolC deficient Escherichia coli BW25113 by broth microdilution method; assay type: functional

Row | SMILES | zone of inhibition at 50 µg/disc [1] | zone of inhibition at 50 µg/disc [2] | zone of inhibition at 50 µg/disc [3] | zone of inhibition at 50 µg/disc [4] | zone of inhibition at 50 µg/disc [5] | zone of inhibition at 50 µg/disc [6] | zone of inhibition at 50 µg/disc [7] | zone of inhibition at 50 µg/disc [8] | zone of inhibition at 50 µg/disc [9] | zone of inhibition at 50 µg/disc [10] | zone of inhibition at 50 µg/disc [11] | zone of inhibition at 50 µg/disc [12] | MIC [13] | MIC [14] | MIC [15] | MIC [16] | MIC [17] | MIC [18] | MIC [19] | zone of inhibition at 50 µg/disc [20] | other results
1 | O=C(Nc1nnc(-c2ccc(C(F)(F)F)cc2)o1)c1cccc(Cl)c1 | 30 mm | 28 mm | 24 mm | 9 mm | 24 mm | 21 mm | 23 mm | 28 mm | 6 mm | 6 mm | 6 mm | 9 mm | 4 to 32 µg/mL (≈ 10.9 to 87 µM) | 0.125 to 1 µg/mL (≈ 0.34 to 2.72 µM) | 0.0625 to 0.25 µg/mL (≈ 0.17 to 0.68 µM) | 8 µg/mL (≈ 21.8 µM) | 1 to 2 µg/mL (≈ 2.72 to 5.44 µM) | 32 to 64 µg/mL (≈ 87 to 174 µM) | 16 to 32 µg/mL (≈ 43.5 to 87 µM) | 24 mm | zone of inhibition at 50 µg/disc [21]: 23 mm; zone of inhibition at 50 µg/disc [22]: 24 mm; zone of inhibition at 50 µg/disc [23]: 22 mm; zone of inhibition at 50 µg/disc [24]: 33 mm; zone of inhibition at 50 µg/disc [25]: 30 mm; zone of inhibition at 50 µg/disc [26]: 29 mm; IC50 [27]: 11 µM; IC50 [28]: 23 µM; zone of inhibition at 10000 µM [29]: 6 mm; MIC [30]: > 128 µM; diameter of the inhibition zone (DIZ) [31]: 21.3 mm; diameter of the inhibition zone (DIZ) [32]: 22.6 mm; diameter of the inhibition zone (DIZ) [33]: 22.3 mm; diameter of the inhibition zone (DIZ) [34]: 22.3 mm; MBC [35]: 16 µM (≈ 5.88 µg/mL)
2 | O=C(Nc1nnc(-c2ccc(C(F)(F)F)cc2)o1)c1ccc(Cl)nc1 | 28 mm | 30 mm | 22 mm | 10 mm | 24 mm | 23 mm | 24 mm | 31 mm | 6 mm | 6 mm | 6 mm | 14 mm | 32 µg/mL (≈ 86.8 µM) | 2 to 4 µg/mL (≈ 5.42 to 10.8 µM) | 2 µg/mL (≈ 5.42 µM) | 8 µg/mL (≈ 21.7 µM) | 2 µg/mL (≈ 5.42 µM) | 16 to 32 µg/mL (≈ 43.4 to 86.8 µM) | 8 µg/mL (≈ 21.7 µM) | 22 mm | zone of inhibition at 50 µg/disc [21]: 23 mm; zone of inhibition at 50 µg/disc [22]: 24 mm; zone of inhibition at 50 µg/disc [23]: 22 mm; zone of inhibition at 50 µg/disc [24]: 30 mm; zone of inhibition at 50 µg/disc [25]: 29 mm; zone of inhibition at 50 µg/disc [26]: 30 mm; IC50 [27]: > 25 µM; IC50 [28]: > 25 µM; zone of inhibition at 10000 µM [29]: 6 mm; MIC [30]: > 128 µM; diameter of the inhibition zone (DIZ) [31]: 23.6 mm; diameter of the inhibition zone (DIZ) [32]: 22.05 mm; diameter of the inhibition zone (DIZ) [33]: 27 mm; diameter of the inhibition zone (DIZ) [34]: 27 mm; MBC [35]: > 32 µM

From ChEMBL document CHEMBL4364345, “Synthesis and evaluation of 1,3,4-oxadiazole derivatives for development as broad-spectrum antibiotics” (Bioorg Med Chem, 2019)
